Data from ChEMBL document CHEMBL4616675, “Discovery of 6-Phenylhexanamide Derivatives as Potent Stereoselective Mitofusin Activators for the Treatment of Mitochondrial Diseases” (J Med Chem, 2020).
In brackets after ≈: the same amount, converted by molar mass.

Columns and labels:
[1] = Half life in human liver microsomes at 1 uM by LC-MS/MS analysis; type: ADME, Microsome; details: for t1/2: microsomes, 1 µM; for half-life at 1 µM: liver microsomes
[2] = Half life in mouse liver microsomes at 1 uM by LC-MS/MS analysis; type: ADME, Microsome; details: for t1/2: microsomes, 1 µM; for half-life at 1 µM: liver microsomes
[3] = Half life in CD1 mouse plasma at 10 mg/kg, iv by LC-MS/MS analysis; type: ADME, organism-based; details: for half-life: CD1, mouse, plasma; for t1/2: mouse, in vivo
[4] = Half life in CD1 mouse brain at 10 mg/kg, iv by LC-MS/MS analysis; type: ADME, organism-based
[5] = Cmax in CD1 mouse plasma at 10 mg/kg, iv by LC-MS/MS analysis; type: ADME, organism-based; design: dose 10 mg/kg, route intravenous; details: in vivo
[6] = Cmax in CD1 mouse brain at 10 mg/kg, iv by LC-MS/MS analysis; type: ADME, organism-based; design: dose 10 mg/kg, route intravenous
[7] = AUC in CD1 mouse plasma at 10 mg/kg, iv by LC-MS/MS analysis; type: ADME, organism-based; details: in vivo
[8] = AUC in CD1 mouse brain at 10 mg/kg, iv by LC-MS/MS analysis; type: ADME, organism-based; details: in vivo
[9] = Ratio of drug level in brain to plasma in CD1 mouse at 10 mg/kg, iv by LC-MS/MS analysis; type: ADME, organism-based
Method in brief: (§1)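 Male CD-1 mice, 7–9 weeks, 15 per compound; single tail-vein dose of 10 mg/kg from a 2 mg/ml solution in 10% DMSO/90% (30% HP-β-CD). Plasma and brain sampled at increasing times, assayed in duplicate by LC-MS/MS. Parameters from non-compartmental analysis; mean of at least 3 mice per condition.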

[10] = Drug level in CD1 mouse brain at 10 mg/kg, iv after 1 hr by LC-MS/MS analysis; type: ADME, organism-based; details: read-out: Drug uptake
Method in brief: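 Male CD-1 mice, 7–9 weeks old, given a single 10 mg/kg tail-vein dose. Compound formulated at 2 mg/ml in 10% DMSO/90% (30% HP-β-CD). Plasma and brain sampled at intervals after dosing and analysed in duplicate by LC-MS/MS. Parameters derived by non-compartmental analysis. Values are means of at least 3 mice per condition; 15 mice per compound.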

[11] = Volume of distribution in CD1 mouse at 10 mg/kg, iv by LC-MS/MS analysis; type: ADME, organism-based; details: in vivo; method in brief: as §1
[12] = Stability in human plasma at 2 uM after 120 mins by LC-MS/MS analysis relative to control; type: ADME, cell-free; details: read-out: Stability
Method in brief: (§2)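 Compounds at 2 µM in clarified freeze-thawed plasma, sampled at 0, 10, 30, 60 and 120 min. Supernatants after protein precipitation analysed by LC-MS/MS; the 120 min value is reported. Run in duplicate.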

[13] = Stability in mouse plasma at 2 uM after 120 mins by LC-MS/MS analysis relative to control; type: ADME, cell-free; details: read-out: Stability; method in brief: as §2
[14] = Kinetic solubility in pH 7.4 aqueous solution incubated for 24 hrs by UV spectroscopy; type: physicochemical; details: read-out: Kinetic_solubility

NC1CCC(NC(=O)CCCCCc2ccccc2)CC1 (configuration not stated)
t1/2 [1]: 23.7 min | t1/2 [2]: 111.9 min

O=C(NCCCCc1ccccc1)NC1CCC(O)CC1 (configuration not stated)
t1/2 [1]: > 145 min | t1/2 [2]: > 145 min | half-life [3]: 69 min | half-life [4]: 104 min | Cmax [5]: 6100 ng/mL | Cmax [6]: 1270 ng/g | AUC [7]: 4860 ng·h/mL | AUC [8]: 829 ng·h/g | BPR [9]: 0.171 | concentration at 1 h [10]: < 120 ng/g | Vd [11]: 2 L/kg

CC1CCCCC1NC(=O)NCCOc1nnc(C2CC2)n1-c1ccccc1 (configuration not stated)
remaining at 2 h, 2 µM [12]: 98% | remaining at 2 h, 2 µM [13]: 84% | half-life at 1 µM [1]: 8 min | half-life at 1 µM [2]: 3 min | solubility kinetic at 24 h [14]: 24 µM (≈ 9.2 µg/mL)

O=C(NCCCc1nnc(C2CC2)n1-c1ccc(F)cc1)NC1CCC(F)CC1 (configuration not stated)
t1/2 [1]: 62 min | t1/2 [2]: 17 min

CC1CCC(NC(=O)CCCCCc2ccccc2)CC1 (configuration not stated)
t1/2 [1]: 7 min | t1/2 [2]: 1.4 min

CC1CCCCC1NC(=O)NCCSc1nnc(C2CC2)n1-c1ccccc1 (configuration not stated)
remaining at 2 h, 2 µM [12]: 95% | remaining at 2 h, 2 µM [13]: 94% | t1/2 [1]: 3 min | t1/2 [2]: 1 min | solubility kinetic at 24 h [14]: 67 µM (≈ 26.8 µg/mL)

O=C(CCCCCc1ccccc1)NC1CCC(F)(F)CC1
half-life at 1 µM [1]: 10.2 min | half-life at 1 µM [2]: 2.8 min

O=C(CCCCCc1ccncn1)NC1CCC(O)CC1 (configuration not stated)
t1/2 [1]: > 145 min | t1/2 [2]: > 145 min

O=C(COCCCc1ccccc1)N[C@H]1CC[C@H](O)CC1
t1/2 [1]: > 145 min | t1/2 [2]: > 145 min

CC1CCCCC1NC(=O)NCCCc1nnc(-c2ccccc2)n1C (configuration not stated)
t1/2 [1]: 43 min | t1/2 [2]: 6 min

O=C(CCCCOc1ccccc1)N[C@H]1CC[C@H](O)CC1
t1/2 [1]: > 145 min | t1/2 [2]: > 145 min

O=C(CCOCCc1ccccc1)N[C@H]1CC[C@H](O)CC1
t1/2 [1]: > 145 min | t1/2 [2]: > 145 min

O=C(N[C@H]1CC[C@H](O)CC1)OCCCCc1ccccc1
t1/2 [1]: 131.3 min | t1/2 [2]: 48.9 min

CC1CCCCC1NC(=O)NCCCc1nnc(C2CC2)n1-c1ccccc1 (configuration not stated)
remaining at 2 h, 2 µM [12]: 95% | remaining at 2 h, 2 µM [13]: 100% | t1/2 [1]: 6 min | t1/2 [2]: 2 min | solubility kinetic at 24 h [14]: > 200 µM | t1/2 [3]: 12.6 min

CC1CC(O)CCC1NC(=O)NCCCCc1ccccc1 (configuration not stated)
t1/2 [1]: 40.1 min | t1/2 [2]: 24.2 min | half-life [3]: 38.4 min | half-life [4]: 97.2 min | Cmax [5]: 3647 ng/mL | Cmax [6]: 366 ng/g | AUC [7]: 2564 ng·h/mL | AUC [8]: 207 ng·h/g | BPR [9]: 0.081 | concentration at 1 h [10]: < 30 ng/g | Vd [11]: 2 L/kg

O=C(CCCCCc1cccnc1)NC1CCC(O)CC1 (configuration not stated)
t1/2 [1]: > 145 min | t1/2 [2]: 125.3 min

CCn1c(CCCNC(=O)NC2CCOCC2)nnc1C1CC1
t1/2 [1]: > 145 min | t1/2 [2]: > 145 min | t1/2 [3]: 22.8 min

O=C(CCCCCc1ccncc1)NC1CCC(O)CC1 (configuration not stated)
t1/2 [1]: > 145 min | t1/2 [2]: > 145 min

CC1CCCCC1NC(=O)NCCCc1nnc(C2CC2)n1-c1ccc(F)cc1 (configuration not stated)
t1/2 [1]: 5 min | t1/2 [2]: 1 min

O=C(NCCCc1nnc(C2CC2)n1-c1ccccc1)NC1CCOCC1
t1/2 [1]: > 145 min | t1/2 [2]: 91 min | t1/2 [3]: 11.4 min

CC1CCCCC1NC(=O)NCCc1nnc(-c2ccccc2)n1C (configuration not stated)
t1/2 [1]: 8 min | t1/2 [2]: 28 min

O=C(CCCCCc1ccccc1)NC1CCOCC1
t1/2 [1]: 53.6 min | t1/2 [2]: 9.9 min

O=C(NCCCCc1ccccc1)NC1CCNCC1
t1/2 [1]: > 145 min | t1/2 [2]: 137.5 min

CC1CCCCC1NC(=O)NCCCCc1ccccc1 (configuration not stated)
t1/2 [1]: 13.3 min | t1/2 [2]: 1.9 min

O=C(CCCOCc1ccccc1)N[C@H]1CC[C@H](O)CC1
t1/2 [1]: > 145 min | t1/2 [2]: > 145 min

O=C(CCCCCc1ccccn1)NC1CCC(O)CC1 (configuration not stated)
t1/2 [1]: > 145 min | t1/2 [2]: > 145 min
